Source: ChEMBL document CHEMBL3045103, “Antimicrobial and antiurease activities of newly synthesized morpholine derivatives containing an azole nucleus” (Med Chem Res, 2013)
Active and inactive are the calls of the source.

Experiments:
Format in all cases: functional
[1] = system: Enterococcus faecalis; experiment: Antibacterial activity against Enterococcus faecalis ATCC 29212 after 18 to 24 hr by double microdilution method
Outline: (§1)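 Compounds dissolved in […] as 20.000 μg/mL stock solutions. Tested quantitatively by double microdilution in Mueller–Hinton broth at pH 7.3, with plates incubated 18–24 h at 35 °C. Read-out is the minimal inhibition concentration (MIC) in μg/mL.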

[2] = system: Pseudomonas aeruginosa; experiment: Antibacterial activity against Pseudomonas aeruginosa ATCC 43288 after 18 to 24 hr by double microdilution method
Outline: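 Double microdilution in Mueller–Hinton broth, pH 7.3; plates incubated 18–24 h at 35 °C; MIC (μg/mL) determined. Compounds dissolved in hexane as 20.000 μg/mL stock.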

[3] = system: Staphylococcus aureus; experiment: Antibacterial activity against Staphylococcus aureus ATCC 25923 after 18 to 24 hr by double microdilution method; outline: as §1
[4] = system: Bacillus cereus; experiment: Antibacterial activity against Bacillus cereus 702 Roma after 18 to 24 hr by double microdilution method; outline: as §1
[5] = system: Yersinia pseudotuberculosis; experiment: Antibacterial activity against Yersinia pseudotuberculosis ATCC 911 after 18 to 24 hr by double microdilution method; outline: as §1
[6] = system: Mycolicibacterium smegmatis; experiment: Antibacterial activity against Mycobacterium smegmatis ATCC 607 after 48 to 72 hr by double microdilution method
Outline: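 Compounds dissolved in hexane as 20.000 μg/mL stock solutions. MIC (μg/mL) determined quantitatively by double microdilution, using Brain Heart Infusion broth as the growth medium for M. smegmatis.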

Measured: MIC

NNC(=O)CNc1ccc(N2CCOCC2)nc1
inactive: [1] | [2] | [3] | [4] | [5]

O=C(CNc1ccc(N2CCOCC2)nc1)N/N=C/C=C/c1ccccc1
inactive: [1] | [2] | [3] | [4] | [6] | [5]

O=C(CNc1ccc(N2CCOCC2)nc1)N/N=C/c1ccc(Br)cc1
inactive: [1] | [2] | [3] | [4] | [5]

Sc1nnc(CNc2ccc(N3CCOCC3)nc2)o1
inactive: [1] | [2] | [3] | [4] | [6] | [5]

O=C(CNc1ccc(N2CCOCC2)nc1)N/N=C1\SCC(=O)N1c1ccccc1
inactive: [1] | [2] | [3] | [4] | [6] | [5]

CCOC(=O)CNc1ccc(N2CCOCC2)nc1
inactive: [1] | [2] | [3] | [4] | [5]

Sc1nnc(CNc2ccc(N3CCOCC3)nc2)n1-c1ccccc1
inactive: [1] | [2] | [3] | [4] | [5]

O=C(CNc1ccc(N2CCOCC2)nc1)NNC(=S)Nc1ccccc1
inactive: [1] | [2] | [3] | [4] | [5]

O=C(CNc1ccc(N2CCOCC2)nc1)N/N=c1\sc(-c2ccc(Cl)cc2)cn1-c1ccccc1
inactive: [1] | [2] | [3] | [4] | [6] | [5]
